Assays:
Cavia porcellus = species on record: Cavia porcellus; assay: In vitro inhibition electrically stimulated guinea pig ileum segment contraction.; type: functional
How it was run: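 Coaxial electrical stimulation with rectangular pulses (0.5 ms, 0.1 Hz, 5–25 V); isometric contraction recording. Drugs added at increasing concentrations until maximal effect.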

Rattus norvegicus [1] = species on record: Rattus norvegicus; assay: Myorelaxant activity in rat aorta in the presence 80 mM KCL.; type: functional
How it was run: (§1)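 Endothelium-denuded transverse aortic rings (3–4 mm) from fed Wistar rats (250–300 g) held under 2 g tension in Krebs-bicarbonate at 37 °C, 95% O2/5% CO2. After 60 min equilibration, contracted with 30 mM or 80 mM KCl; drugs added cumulatively to maximal relaxation, with or without glibenclamide throughout (1 or 10 μM).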

[2] = Myorelaxant activity in rat aorta with 1 uM glibenclamide and 30 mM KCL; type: functional, tissue-based; how it was run: as §1
[3] = Myorelaxant activity in rat aorta with 10 uM glibenclamide and 30 mM KCL; type: functional, tissue-based; how it was run: as §1
Rattus norvegicus [4] = species on record: Rattus norvegicus; assay: In vitro inhibition of 30 mM KCl-induced contraction of rat aorta rings.; type: functional
Rattus norvegicus [5] = species on record: Rattus norvegicus; assay: Myorelaxant activity as percentage residual contractile activity in rat uterus at 10 uM concentration.; type: functional
How it was run: (§2)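 Uterus from fed Wistar rats (150–200 g) pretreated the day before with diethylstilboestrol dipropionate i.m. Tissue superfused at 37 °C. Contractions induced by 20 mU oxytocin injections at 10 min intervals, scored as AUC. Baseline (100%) is the mean of the last three constant responses. Each drug concentration tested with at least three injections; mean AUC expressed as percent of the drug-free response.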

Rattus norvegicus [6] = species on record: Rattus norvegicus; assay: Myorelaxant activity as percentage residual contractile activity in rat uterus at 50 uM concentration.; type: functional; how it was run: as §2
Rattus norvegicus [7] = species on record: Rattus norvegicus; assay: Percentage residual insulin secretion at 1 uM dose from pancreatic islets incubated in the presence of 16.7 mM glucose; type: functional
How it was run: (§3)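 Islets from fed Wistar rats (180–220 g), groups of 10, preincubated 30 min at 37 °C in salt medium with 2.8 mM glucose and 0.5% dialyzed albumin under O2/CO2. Then incubated 90 min at 37 °C with 16.7 mM glucose plus drug. Insulin measured by radioimmunoassay against a rat insulin standard; reported as percentage residual release.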

Rattus norvegicus [8] = species on record: Rattus norvegicus; assay: In vitro percentage residual insulin secretion at 50 uM dose from rat pancreatic islets incubated in the presence of 16.7 mM glucose.; type: functional; how it was run: as §3
Rattus norvegicus [9] = species on record: Rattus norvegicus; assay: Percentage residual insulin secretion at 10 uM dose from pancreatic islets incubated in the presence of 16.7 mM glucose; type: functional; how it was run: as §3

Compound | IC50 (Cavia porcellus) [µM] | IC50 (Rattus norvegicus [1]) [µM] | IC50 [2] [µM] | IC50 [3] [µM] | IC50 (Rattus norvegicus [4]) [µM] | Activity (Rattus norvegicus [5]) [%] | Activity (Rattus norvegicus [6]) [%] | Secretion (Rattus norvegicus [7]) [%] | Secretion (Rattus norvegicus [8]) [%] | Secretion (Rattus norvegicus [9]) [%]
CC(C)Nc1nc(O)c2cc(I)ccc2n1 | 44.1 | 37.2 | 37.3 | 46.4 | 12.1 | 77.6 | 41 | 93.7 | 12.2 | 90.9
CC(Nc1nc(O)c2ccccc2n1)C(C)(C)C (configuration not stated) | – | – | – | – | 12.4 | – | – | – | 50.9 | –
CC1=Nc2ccc(Cl)cc2S(=O)(=O)N1 [DIAZOXIDE] | > 300 | > 300 | 85.8 | 163 | 19.3 | 93.8 | 76.3 | 78.9 | 28.8 | 70
CC(N/C(=N\C#N)Nc1ccncc1)C(C)(C)C (configuration not stated) [PINACIDIL ANHYDROUS] | 9.2 | 16 | 10.4 | 42.5 | 0.5 | 58.1 | 35.5 | 97.8 | 92.1 | 96
C[C@H](Nc1nc(O)c2cc(Cl)ccc2n1)C1CCCCC1 | 15.1 | – | – | – | 2.1 | 102 | 66.5 | – | 8.9 | 43.6
Oc1nc(NCc2ccccc2)nc2ccc(I)cc12 | 8.7 | – | – | – | 1.4 | 106 | 106 | – | 82.8 | –
CC(C)C(C)Nc1nc(O)c2cc(I)ccc2n1 (configuration not stated) | 30.4 | – | – | – | 4.1 | – | – | 94.7 | 30.6 | 87.7
CCC(C)Nc1nc(O)c2cc(I)ccc2n1 (configuration not stated) | 23.6 | – | – | – | 8.9 | – | – | 94.9 | 11.2 | 77.5
C[C@@H](Nc1nc(O)c2cc(Cl)ccc2n1)c1ccccc1 | 20.2 | – | – | – | 2.8 | 120 | 46.5 | – | 35 | –
Oc1nc(NCC2CCCCC2)nc2ccc(I)cc12 | 26 | – | – | – | 3.9 | 96.8 | 97.9 | – | 10 | 65.4
Oc1nc(NCc2ccccc2)nc2ccc(Br)cc12 | – | – | – | – | 7.6 | 76.8 | 76.6 | – | 75.7 | –
CC(C)C(C)Nc1nc(O)c2cc(Cl)ccc2n1 (configuration not stated) | 59.2 | – | – | – | 16.3 | – | – | 81.3 | 10.2 | 61.9
CCC(C)Nc1nc(O)c2cc(Cl)ccc2n1 (configuration not stated) | 44.7 | – | – | – | 13.8 | – | – | 84.9 | 6 | 53.2
Oc1nc(NCC2CCCCC2)nc2ccc(Cl)cc12 | 23.9 | – | – | – | 2.2 | 86 | 80.3 | – | 26.5 | 90.1
Oc1nc(NCc2ccccc2)nc2ccccc12 | – | – | – | – | 43.7 | 97.2 | 47.4 | – | 61.8 | –
C[C@@H](Nc1nc(O)c2cc(Cl)ccc2n1)C1CCCCC1 | 8.2 | 18.1 | > 30 | > 30 | 5.6 | 108 | 90.7 | – | 16.5 | 62.1
CC(C)C(C)NC1=NS(=O)(=O)c2cnccc2N1 (configuration not stated) | > 300 | – | – | – | 154 | – | – | 70.5 | 7.1 | 26.8
C[C@H](Nc1nc(O)c2cc(Cl)ccc2n1)c1ccccc1 | 13.2 | – | – | – | 1.7 | 92.4 | 44.9 | – | 12.9 | 76.9
Oc1nc(NCc2ccccc2)nc2ccc(Cl)cc12 | 13.3 | – | – | – | – | 94.8 | 98.1 | – | 82.5 | –
CC(C)Nc1nc(O)c2ccccc2n1 | – | – | – | – | 67.3 | – | – | – | 45.6 | –
CC(C)Nc1nc(O)c2cc(Cl)ccc2n1 | 74.1 | 34.3 | – | – | 17.3 | 78.7 | 61 | 80.7 | 6.6 | 55.1

From ChEMBL document CHEMBL1134549, “Original 2-alkylamino-6-halogenoquinazolin-4(3H)-ones and K(ATP) channel activity” (J Med Chem, 2001)
